Results taken from ChEMBL document CHEMBL1143837, “In vitro activities of various antimicrobials alone and in combination with tigecycline against carbapenem-intermediate or -resistant Acinetobacter baumannii” (2007).
In brackets after ≈: the same amount, converted by molar mass. Activity calls are given as the source filed them. The calls are words filed in the database; no cut-off is given here.

How the values were obtained:
Acinetobacter baumannii [1] = assay: Antimicrobial activity against carbapenem-intermediate or resistant Acinetobacter baumannii isolates by agar dilution method; assay type: functional
Method in brief: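 Clinical isolates with imipenem or meropenem MIC ≥8 mg/liter were tested by agar dilution on Mueller-Hinton agar supplemented with 25 mg/liter calcium and 12.5 mg/liter magnesium. Inoculum was ~10⁴ CFU per spot from a 0.5 McFarland BHI suspension. Plates were incubated at 35°C for 18–24 h. Growth beyond a single colony or a slight haze counted as growth.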

Acinetobacter baumannii [2] = assay: Antimicrobial activity against carbapenem-intermediate or resistant Acinetobacter baumannii assessed as percent susceptible isolates; assay type: functional
Acinetobacter baumannii [3] = assay: Bactericidal activity against carbapenem-resistant Acinetobacter baumannii AA557 by time kill curve analysis; assay type: functional, organism-based
Method in brief: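 Time-kill on AA557: mid-log (4 h) inoculum at ~5 × 10⁵ CFU/ml in 10 ml fresh CAMHB with tigecycline at 0.5×, 1×, 2× or 4× MIC, or at the calculated average free steady-state serum level, plus growth control. Sampled at 0, 2, 4, 8, 24 and 48 h and plated in duplicate on sheep-blood TSA (35°C, 18–24 h). Detection limit 40 CFU/ml. Experiments run in duplicate.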

Acinetobacter baumannii [4] = assay: Antimicrobial activity against carbapenem-intermediate or resistant Acinetobacter baumannii isolates by broth microdilution method; assay type: functional
Method in brief: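 Tigecycline MIC by broth microdilution in freshly prepared CAMHB (25 mg/liter calcium, 12.5 mg/liter magnesium). Approximately 5 × 10⁵ CFU/ml was added to serial drug dilutions and incubated in ambient air at 35°C for 18–24 h. Isolates had imipenem or meropenem MIC ≥8 mg/liter.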

Acinetobacter baumannii [5] = assay: Bactericidal activity against carbapenem-resistant Acinetobacter baumannii AA557 assessed as reduction in colony count at 2 mg/liter after 24 hrs by time kill curve analysis; assay type: functional, organism-based

| Compound | MIC50 (Acinetobacter baumannii [1]) [µg/mL] | MIC90 (Acinetobacter baumannii [1]) [µg/mL] | Activity (Acinetobacter baumannii [2]) | Activity (Acinetobacter baumannii [3]) | MIC50 (Acinetobacter baumannii [4]) [µg/mL] | MIC90 (Acinetobacter baumannii [4]) [µg/mL] | log10CFU/ml (Acinetobacter baumannii [5]) |
| --- | --- | --- | --- | --- | --- | --- | --- |
| NCC[C@H](O)C(=O)N[C@@H]1C[C@H](N)[C@@H](O[C@H]2O[C@H](CN)[C@@H](O)[C@H](O)[C@H]2O)[C@H](O)[C@H]1O[C@H]1O[C@H](CO)[C@@H](O)[C@H](N)[C@H]1O [AMIKACIN] | 32 (≈ 54.6 µM) | > 32 | 38% | – | – | – | – |
| O=C(O)c1cn(C2CC2)c2cc(N3CCNCC3)c(F)cc2c1=O [CIPROFLOXACIN] | – | – | 0% | – | – | – | – |
| C[C@H]1c2cccc(O)c2C(=O)C2=C(O)[C@]3(O)C(=O)C(C(N)=O)=C(O)[C@@H](N(C)C)[C@@H]3[C@@H](O)[C@@H]21.O [DOXYCYCLINE] | 2 | > 32 | 56% | – | – | – | – |
| C[C@@H](O)[C@H]1C(=O)N2C(C(=O)O)=C(SCCNC=N)C[C@H]12 [IMIPENEM ANHYDROUS] | 4 (≈ 13.4 µM) | 64 (≈ 214 µM) | 20% | – | – | – | – |
| C[C@@H](O)[C@H]1C(=O)N2C(C(=O)O)=C(S[C@@H]3CN[C@H](C(=O)N(C)C)C3)[C@H](C)[C@H]12 [MEROPENEM] | 16 (≈ 41.7 µM) | > 128 | 4% | – | – | – | – |
| CN(C)c1ccc(O)c2c1C[C@H]1C[C@H]3[C@H](N(C)C)C(O)=C(C(N)=O)C(=O)[C@@]3(O)C(O)=C1C2=O [MINOCYCLINE] | 0.5 (≈ 1.09 µM) | 8 (≈ 17.5 µM) | 83% | – | – | – | – |
| CO[C@H]1/C=C/O[C@@]2(C)Oc3c(C)c(O)c4c(O)c(c(/C=N/N5CCN(C)CC5)c(O)c4c3C2=O)NC(=O)/C(C)=C\C=C\[C@H](C)[C@H](O)[C@@H](C)[C@@H](O)[C@@H](C)[C@H](OC(C)=O)[C@@H]1C [RIFAMPIN] | 4 (≈ 4.86 µM) | 8 (≈ 9.72 µM) | inactive | – | – | – | – |
| CN(C)c1cc(NC(=O)CNC(C)(C)C)c(O)c2c1C[C@H]1C[C@H]3[C@H](N(C)C)C(O)=C(C(N)=O)C(=O)[C@@]3(O)C(O)=C1C2=O [TIGECYCLINE] | – | – | 95% | Active | 1 (≈ 1.71 µM) | 2 (≈ 3.41 µM) | – |
| POLYMYXIN B | 1 | 1 | 100% | – | – | – | 1.6 |
